Data as given in ChEMBL document CHEMBL4138103, “Discovery of efficient stimulators for adult hippocampal neurogenesis based on scaffolds in dragon's blood” (Eur J Med Chem, 2017).
Activity calls are given as the source filed them. No cut-off for these calls is given here.

What was measured:
[1] = Cytotoxicity against human SH-SY5Y cells assessed as cell survival at 100 uM after 24 hrs by MTT assay relative to control; type: cell-based; settings: read-out: Survival
In short: (§1)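 SH-SY5Y human neuroblastoma cells seeded at 5 × 10⁴ cells/mL, incubated 24 h at 37 °C, then exposed to compounds at final concentrations of […] for 24 h. MTT added for a further 4 h at 37 °C. Absorbance read at 570 nm and reported as percent viability. Five parallel samples per condition.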

[2] = Cytotoxicity against human SH-SY5Y cells assessed as cell survival at 500 uM after 24 hrs by MTT assay relative to control; type: cell-based; settings: read-out: Survival; in short: as §1
[3] = Cytotoxicity against human SH-SY5Y cells assessed as cell survival at 1000 uM after 24 hrs by MTT assay relative to control; type: cell-based; settings: read-out: Survival; in short: as §1
Rattus norvegicus [4] = test: In vivo neurogenic activity in Sprague-Dawley rat neural progenitor cells at 2.2 mg/kg, ip qd pretreated for 28 days followed by BrdU addition at 2 hrs interval for twice on day 29 measured after 24 hrs by BrdU incorporation assay; type: functional, organism-based
In short: (§2)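 Male SD rats aged 10 weeks, acclimatized 7 days (11 weeks old at start), dosed ip once daily for 28 days with compound in soybean oil containing 10% ethanol; vehicle group received 10% ethanol in oil. On day 29, BrdU in saline given twice at 100 mg/kg, 2 h apart. Rats sacrificed 24 h after the last BrdU. BrdU+ cells in SGZ-GCL counted by DAB immunostaining of 30 µm cryosections; n = 8; mean ± SEM.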

Rattus norvegicus [5] = test: In vivo neurogenic activity in Sprague-Dawley rat neural progenitor cells at 4 mg/kg, ip qd pretreated for 28 days followed by BrdU addition at 2 hrs interval for twice on day 29 measured after 24 hrs by BrdU incorporation assay relative to control; type: functional; in short: as §2

SMILES | viability at 24 h, 100 µM [1] [%] | viability at 24 h, 500 µM [2] [%] | viability at 24 h, 1000 µM [3] [%] | Activity (Rattus norvegicus [4]) | Activity (Rattus norvegicus [5])
CC(=O)Nc1cccc(/C=C/c2ccc3c(c2)OCO3)c1 | 20.9 | 7.78 | 2.7 | – | –
COc1ccc(C#Cc2ccc3c(c2)OCO3)cc1 | 75.9 | 69.1 | 63.8 | inactive | –
CC(=O)Nc1ccc(C#Cc2ccc3c(c2)OCO3)cc1 | 63.2 | 51.3 | 35.2 | – | inactive
C(=C\c1ccc2c(c1)OCO2)/c1ccc(OCc2ccccc2)cc1 | 67.3 | 72.7 | 80.6 | – | –
COc1ccc(/C=C/c2ccc(Cl)cc2)cc1OC | 57.3 | 51.6 | 56.4 | – | –
COc1ccc(C(=O)/C=C/c2ccc3c(c2)OCO3)c(O)c1 | 90.4 | 59.9 | 49.3 | – | –
COc1ccc(/C=C/c2ccc(N)c(F)c2)cc1 | 80 | 65.1 | 47.8 | – | –
COc1ccc(C(=O)/C=C/c2ccc(O)c(OC)c2)cc1 | 13.3 | 39.8 | 165 | – | –
C(#Cc1cccs1)c1ccc2c(c1)OCO2 | 43.9 | 27.5 | 17.7 | – | –
COc1cc(/C=C/c2ccc(O)cc2)cc(OC)c1 [PTEROSTILBENE] | -0.58 | 32.7 | 51.4 | – | Active
Cc1cc(C)cc(/C=C/c2ccc(O)cc2)c1 | 7.31 | 1.84 | 2.88 | – | –
N#Cc1ccc(/C=C/c2ccc3c(c2)OCO3)cc1 | 110 | 43.7 | 36.1 | – | Active
CN(C)c1ccc(/C=C/c2ccc3c(c2)OCO3)cc1 | 83.3 | 51.2 | 52.6 | – | Active
Oc1ccc(/C=C/c2cc(F)cc(F)c2)cc1 | -13.6 | -11 | -7.78 | – | –
Oc1ccc(/C=C/c2cccc(OC(F)(F)F)c2)cc1 | 77.1 | 55.4 | 5.06 | – | –
COc1cc(/C=C/c2ccc(NC(C)=O)cc2)cc(OC)c1 | 54.5 | 48.5 | 45.2 | – | Active
COc1ccc(/C=C/c2ccc3c(c2)OCO3)cc1 | 76.1 | 69.6 | 62.8 | – | Active
CC(=O)c1ccc(/C=C/c2ccc3c(c2)OCO3)cc1 | 70.3 | 63.5 | 53.9 | – | –
O=C(Nc1ccc(/C=C/c2ccc3c(c2)OCO3)cc1)c1cccs1 | 62.5 | 54.4 | 49.1 | – | Active
Oc1ccc(/C=C/c2ccc(Cl)cc2)cc1O | 107 | 69.2 | 38.5 | – | –
COc1ccc(/C=C/c2ccc(NC(C)=O)c(F)c2)cc1 | 14.2 | 1.52 | 0.69 | – | –
O=C(Nc1ccc(/C=C/c2ccc3c(c2)OCO3)cc1)C(F)(F)F | 75.2 | 53.4 | 41.5 | – | inactive
CCCC(=O)Nc1ccc(/C=C/c2ccc3c(c2)OCO3)cc1 | 58.8 | 40.7 | 33.3 | – | Active
CCCCCOc1ccc(C#Cc2ccc3c(c2)OCO3)cc1 | 69.8 | 22.9 | 15.3 | – | –
COc1ccc2c(c1)OC(c1ccc3c(c1)OCO3)CC2=O (centres undefined) | 73.2 | 44.8 | 27.3 | – | –
COc1cccc(/C=C/c2ccc3c(c2)OCO3)c1 | 72.5 | 52.7 | 32 | – | –
COc1cc(/C=C/C(=O)c2ccc(O)cc2)cc(OC)c1 | 5.64 | 3.53 | 2.57 | – | –
Oc1ccc(/C=C/c2cc(C(F)(F)F)cc(C(F)(F)F)c2)cc1 | -4.81 | -0.07 | -3.86 | – | –
